Laboratory results published in article PMC5292677 (Leukemia, 2016).

System: patients with myelofibrosis
Assay: Phase I safety: drug-related adverse events, DLTs, tolerability
Assay type: in vivo, human
Summary of the method: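 Design was 3+3 dose escalation of oral test compound QD (75–400 mg) or BID (100–400 mg) in 28-day cycles. AEs were graded by CTCAE v4.0 with causality, alongside labs, ECGs, vital signs and physical exams. A DLT was grade 4 cytopenia, other grade 3/4 hematologic toxicity, or grade 3/4 non-hematologic toxicity, excluding manageable GI events. The population was all patients dosed ≥1 time.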

[1] = baseline platelet count <100 × 10^9/l
[2] = baseline platelet count <100 × 10^9/l (n=16)
[3] = baseline platelet count ⩾100 × 10^9/l
[4] = baseline platelet count ⩾100 × 10^9/l (n=32)

With `C[C@H](Nc1cc(-c2cnn(C)c2)cc(Nc2cnccn2)n1)c1ccc(F)cc1` [NS-018] the “Cases of anemia (grade 2)” value (300 mg QD) was 1 case, the “Rate of discontinuations owing to AEs” value (300 mg QD) was 13% and the “Drug-related anemia, Grade 1/2” value (300 mg QD (n=16)) was 1 (6) n (%). For the same compound, the “Drug-related anemia, all grades” value (300 mg QD (n=16)) was 1 (6) n (%), the “Drug-related diarrhea, all grade” value (300 mg QD (n=16)) was 2 (13) n (%) and the “Drug-related diarrhea, grade 3 or 4” value (300 mg QD (n=16)) was 0 n (%). The “Drug-related dizziness, all grade” value (300 mg QD (n=16)) was 3 (19) n (%), the “Drug-related dizziness, grade 3 or 4” value (300 mg QD (n=16)) was 1 (6) n (%) and the “Drug-related esophageal reflux, all grade” value (300 mg QD (n=16)) was 1 (6) n (%). The “Drug-related esophageal reflux, grade 3 or 4” value (300 mg QD (n=16)) was 0 n (%), the “Drug-related headache, all grade” value (300 mg QD (n=16)) was 2 (13) n (%) and the “Drug-related headache, grade 3 or 4” value (300 mg QD (n=16)) was 0 n (%). The “Drug-related nausea, all grade” value (300 mg QD (n=16)) was 0 n (%), the “Drug-related paresthesia, all grade” value (300 mg QD (n=16)) was 1 (6) n (%) and the “Drug-related paresthesia, grade 3 or 4” value (300 mg QD (n=16)) was 0 n (%). The “Drug-related thrombocytopenia, Grade 1/2” value (300 mg QD (n=16)) was 0 n (%), the “Drug-related thrombocytopenia, Grade 3” value (300 mg QD (n=16)) was 2 (13) n (%) and the “Drug-related thrombocytopenia, Grade 4” value (300 mg QD (n=16)) was 1 (6) n (%). The “Drug-related thrombocytopenia, all grades” value (300 mg QD (n=16)) was 3 (19) n (%), the “Drug-related vomiting, all grade” value (300 mg QD (n=16)) was 1 (6) n (%) and the “Drug-related vomiting, grade 3 or 4” value (300 mg QD (n=16)) was 0 n (%). The “Drug-related weight increased, all grade” value (300 mg QD (n=16)) was 0 n (%), the “Drug-related grade 3 dyspnea” value (300 mg QD cohort) was 6% and the “Patients who discontinued owing to AEs (beyond DLT)” value (400 mg BID) was 2 patients. The “Drug-related anemia, Grade 1/2” value (400 mg BID (n=8)) was 1 (13) n (%), the “Drug-related anemia, Grade 3” value (400 mg BID (n=8)) was 1 (13) n (%) and the “Drug-related anemia, Grade 4” value (400 mg BID (n=8)) was 0 n (%). For the same compound, the “Drug-related anemia, all grades” value (400 mg BID (n=8)) was 2 (25) n (%), the “Drug-related diarrhea, all grade” value (400 mg BID (n=8)) was 1 (13) n (%) and the “Drug-related diarrhea, grade 3 or 4” value (400 mg BID (n=8)) was 0 n (%). The “Drug-related dizziness, all grade” value (400 mg BID (n=8)) was 2 (25) n (%), the “Drug-related dizziness, grade 3 or 4” value (400 mg BID (n=8)) was 1 (13) n (%) and the “Drug-related esophageal reflux, all grade” value (400 mg BID (n=8)) was 0 n (%). The “Drug-related headache, all grade” value (400 mg BID (n=8)) was 1 (13) n (%), the “Drug-related headache, grade 3 or 4” value (400 mg BID (n=8)) was 0 n (%) and the “Drug-related nausea, all grade” value (400 mg BID (n=8)) was 0 n (%). The “Drug-related paresthesia, all grade” value (400 mg BID (n=8)) was 0 n (%), the “Drug-related thrombocytopenia, Grade 1/2” value (400 mg BID (n=8)) was 0 n (%) and the “Drug-related thrombocytopenia, Grade 3” value (400 mg BID (n=8)) was 1 (13) n (%). For the same compound, the “Drug-related thrombocytopenia, Grade 4” value (400 mg BID (n=8)) was 0 n (%), the “Drug-related thrombocytopenia, all grades” value (400 mg BID (n=8)) was 1 (13) n (%) and the “Drug-related vomiting, all grade” value (400 mg BID (n=8)) was 0 n (%). The “Drug-related weight increased, all grade” value (400 mg BID (n=8)) was 0 n (%), the “DLT: grade 3 dizziness” value (400 mg BID cohort) was 1 patient and the “Tolerability as judged by the Safety Review Committee” value (400 mg BID/QD, based on proportion of drug-related neurological AEs) was “intolerable”. The “Drug-related anemia, Grade 1/2” value (400 mg QD (n=4)) was 1 (25) n (%), the “Drug-related anemia, all grades” value (400 mg QD (n=4)) was 1 (25) n (%) and the “Drug-related diarrhea, all grade” value (400 mg QD (n=4)) was 1 (25) n (%). The “Drug-related diarrhea, grade 3 or 4” value (400 mg QD (n=4)) was 0 n (%), the “Drug-related dizziness, all grade” value (400 mg QD (n=4)) was 1 (25) n (%) and the “Drug-related dizziness, grade 3 or 4” value (400 mg QD (n=4)) was 0 n (%). The “Drug-related esophageal reflux, all grade” value (400 mg QD (n=4)) was 0 n (%), the “Drug-related headache, all grade” value (400 mg QD (n=4)) was 0 n (%) and the “Drug-related nausea, all grade” value (400 mg QD (n=4)) was 1 (25) n (%). For the same compound, the “Drug-related nausea, grade 3 or 4” value (400 mg QD (n=4)) was 0 n (%), the “Drug-related paresthesia, all grade” value (400 mg QD (n=4)) was 1 (25) n (%) and the “Drug-related paresthesia, grade 3 or 4” value (400 mg QD (n=4)) was 0 n (%). The “Drug-related thrombocytopenia, all grades” value (400 mg QD (n=4)) was 0 n (%), the “Drug-related vomiting, all grade” value (400 mg QD (n=4)) was 0 n (%) and the “Drug-related weight increased, all grade” value (400 mg QD (n=4)) was 1 (25) n (%). For the same compound, the “Drug-related weight increased, grade 3 or 4” value (400 mg QD (n=4)) was 0 n (%), the “Recommended phase II dose (RP2D)” value (QD, oral) was 300 mg and the “Additional patients (beyond DLT) who discontinued owing to AEs” value (all cohorts) was 7 patients. For the same compound, the “Dose reduction owing to dizziness” value (all cohorts) was 4 n, the “Patients with dose reductions owing to AEs” value (all cohorts) was 11 patients and the “Patients with dose-limiting toxicities (DLTs)” value (all cohorts (n=48)) was 2 patients. The “Treatment discontinuation because of AEs” value (all cohorts (n=48), data cutoff 21 July 2015) was 8 n, the “Drug-related anemia, Grade 1/2” value (all dose cohorts (n=48)) was 4 (8) n (%) and the “Drug-related anemia, Grade 3” value (all dose cohorts (n=48)) was 3 (6) n (%). For the same compound, the “Drug-related anemia, Grade 4” value (all dose cohorts (n=48)) was 0 n (%), the “Drug-related anemia, all grades” value (all dose cohorts (n=48)) was 7 (15) n (%) and the “Drug-related diarrhea, all grade” value (all dose cohorts (n=48)) was 7 (15) n (%). For the same compound, the “Drug-related diarrhea, grade 3 or 4” value (all dose cohorts (n=48)) was 0 n (%), the “Drug-related dizziness, all grade” value (all dose cohorts (n=48)) was 11 (23) n (%) and the “Drug-related dizziness, grade 3 or 4” value (all dose cohorts (n=48)) was 3 (6) n (%). For the same compound, the “Drug-related esophageal reflux, all grade” value (all dose cohorts (n=48)) was 3 (6) n (%), the “Drug-related esophageal reflux, grade 3 or 4” value (all dose cohorts (n=48)) was 0 n (%) and the “Drug-related headache, all grade” value (all dose cohorts (n=48)) was 3 (6) n (%). The “Drug-related headache, grade 3 or 4” value (all dose cohorts (n=48)) was 0 n (%), the “Drug-related nausea, all grade” value (all dose cohorts (n=48)) was 9 (19) n (%) and the “Drug-related nausea, grade 3 or 4” value (all dose cohorts (n=48)) was 1 (2) n (%). For the same compound, the “Drug-related paresthesia, all grade” value (all dose cohorts (n=48)) was 4 (8) n (%), the “Drug-related paresthesia, grade 3 or 4” value (all dose cohorts (n=48)) was 1 (2) n (%) and the “Drug-related thrombocytopenia, Grade 1/2” value (all dose cohorts (n=48)) was 5 (10) n (%). For the same compound, the “Drug-related thrombocytopenia, Grade 3” value (all dose cohorts (n=48)) was 5 (10) n (%), the “Drug-related thrombocytopenia, Grade 4” value (all dose cohorts (n=48)) was 3 (6) n (%) and the “Drug-related thrombocytopenia, all grades” value (all dose cohorts (n=48)) was 13 (27) n (%). The “Drug-related vomiting, all grade” value (all dose cohorts (n=48)) was 3 (6) n (%), the “Drug-related vomiting, grade 3 or 4” value (all dose cohorts (n=48)) was 0 n (%) and the “Drug-related weight increased, all grade” value (all dose cohorts (n=48)) was 4 (8) n (%). For the same compound, the “Drug-related weight increased, grade 3 or 4” value (all dose cohorts (n=48)) was 0 n (%), the “Drug-related anemia, all grades” value (all patients (n=48)) was 15% and the “Drug-related anemia, grade 3/4” value (all patients (n=48)) was 6%. The Drug-related dizziness (all patients (n=48)) was 23%, the Drug-related nausea (all patients (n=48)) was 19% and the “Drug-related thrombocytopenia, all grades” value (all patients (n=48)) was 27%. The “Drug-related thrombocytopenia, grade 3/4” value (all patients (n=48)) was 17%, the “Drug-related thrombocytopenia, all grades” value [1] was 44% and the “Drug-related thrombocytopenia, grade 3/4” value [1] was 38%. For the same compound, the “Drug-related thrombocytopenia, Grade 1/2” value [2] was 1 (6) n (%), the “Drug-related thrombocytopenia, Grade 3” value [2] was 3 (19) n (%) and the “Drug-related thrombocytopenia, Grade 4” value [2] was 3 (19) n (%). The “Drug-related thrombocytopenia, all grades” value [2] was 7 (44) n (%), the “Drug-related thrombocytopenia, all grades” value [3] was 19% and the “Drug-related thrombocytopenia, grade 3/4” value [3] was 6%. For the same compound, the “Drug-related thrombocytopenia, Grade 1/2” value [4] was 4 (13) n (%), the “Drug-related thrombocytopenia, Grade 3” value [4] was 2 (6) n (%) and the “Drug-related thrombocytopenia, Grade 4” value [4] was 0 n (%). For the same compound, the “Drug-related thrombocytopenia, all grades” value [4] was 6 (19) n (%) and the “Grade 4 neurologic events” value (during the study) was “No grade 4 neurologic events”.
